Screens from PubChem BioAssay.
Hits are enriched below; roughly 0.99% of the tested compounds scored in any of these assays.
CaV13 FRET inh: Primary screen for inhibitors of IQ motif and Ca2+-dependent inactivation inhibitor domain binding in CACNA1D, Förster resonance energy transfer in living cells, …; HEK cells, CFP/YFP FRET ICDI-IQ, plate reader, 10 min; percent FRET-ratio fall versus neutral wells; inhibition, % at 12.3 µM; hit rate 0.098% among 340,000; AID 743397;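 active = mean replicate inhibition of at least 30% and at least 1% of replicates passing that level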;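 note: 0% = median of the neutral control wells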
CASP6 VEID inh: inhibitors of human caspase-6. P55212. hit rate 0.53% among 350,000. purified caspase-6, Z-VEID-R110 cleavage fluorescence. inhibition, % at 12.5 µM;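 active = mean inhibition across replicates at least about 35%, with every replicate also reaching that limit, limit read from the data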;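 note: 0% = median of neutral control wells and 100% = no fluorescence left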
Target sequence (P55212 24-179 limits assumed): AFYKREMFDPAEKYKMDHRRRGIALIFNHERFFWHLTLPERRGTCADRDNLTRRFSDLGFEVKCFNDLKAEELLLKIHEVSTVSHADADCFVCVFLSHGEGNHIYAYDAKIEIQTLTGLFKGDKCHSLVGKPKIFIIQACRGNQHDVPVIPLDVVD
Target sequence (P55212 194-293 limits assumed): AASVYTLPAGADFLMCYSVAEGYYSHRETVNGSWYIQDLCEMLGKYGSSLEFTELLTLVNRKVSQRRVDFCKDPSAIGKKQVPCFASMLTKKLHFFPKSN
GC-A act: GC-A (human) enzyme activation. P16066. HEK293 GC-A cells, cGMP TR-FRET, EC30 ANP; 0% at EC30 ANP, 100% saturating ANP. activation, % at 10 µM. hit rate 0.14% among 370,000. AID 1671463; in the data active = activation above about 40%
FN deposit inh: fibronectin deposition inhibition. hit rate 0.086% among 350,000. AID 743247. inhibition, % at 12.6 µM. AH1F fibroblasts, Alexa488-fibronectin deposition fluorescence, overnight;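 active = mean inhibition across replicates of 30% or more, regardless of how many single replicates reach that level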;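 note: positive control wells lacked labelled fibronectin entirely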
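Assay system: AH1F fibroblasts / Quantity: 10000 cells per well / Medium: DMEM plus 2% serum, read in PBS / Reagent: labelled fibronectin 24 nM / Dosing: single dose, pinned / Times: 1 h cell attachment, overnight exposure to compound and label / Signal: fluorescence, ex 485 nm, em 525 nm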
NSD2 inh: NSD2 (human) methyltransferase inhibition; O96028; NSD2 peptide methylation, AlphaScreen, 120 min; hit rate 0.54% among 310,000; inhibition, % at 12.5 µM; in the data active = inhibition above about 50%
NPR2 activator: GC-B (human) receptor activation; AID 1920062; HEK293-GC-B cells, CNP EC30, cGMP TR-FRET; 0% at EC30 CNP, 100% saturating CNP; activation, % at 10 µM; hit rate 0.11% among 370,000; P20594;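 active = activation at 10 µM reaching about 35% in either raw or pattern-adjusted values, limit read from the data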
* hit, by the source's call; · = not tested or not shown.

SMILES	CaV13 FRET inh	CASP6 VEID inh	GC-A act	FN deposit inh	NSD2 inh	NPR2 activator
C[C@H]1CN([C@@H](C)CO)C(=O)c2cc(NC(=O)Cn3cnnn3)ccc2O[C@@H]1CN(C)S(=O)(=O)c1ccc(Cl)cc1	·	0.8	·	·	·	·
COC(=O)c1cn(CC(=O)NCc2ccco2)c2ccccc12	-4.2	·	-2.2	31.4*	-3.4	2.8
COC(=O)c1c(NC(=O)CSc2n[nH]c(N)n2)sc(C)c1C	-4.9	·	-3.2	-2.5	-0.4	-3.6
CCC1CCc2sc(C(=O)NNC(=O)c3ccncc3)cc2C1 (stereo unspecified)	-6.8	58.6*	2.3	-1.1	5.5	-0.2
C[n+]1c(-c2ccccc2)cc2c(=Cc3ccccc3)c3ccccc3n21	-6.5	52.7*	5.2	1.7	24.4	-8.3
O=c1n(Cc2ccc(Cl)cc2)c2sc3c(c2c2ncnn12)CCCC3	·	·	34.4	·	2.3	48.7*
C[C@H]1CN([C@@H](C)CO)C(=O)CCCn2cc(nn2)CO[C@H]1CN(C)C(=O)Nc1ccccc1F	·	0.1	·	1.9	·	·
COC(=O)C1=CN(C)C=C(C(=O)OC)C1c1ccccc1Cl	35.8*	·	-0.8	·	-3.9	-4.0
[O-][n+]1c2ccccc2[n+]([O-])c2cc(O)ccc21	-18.6	67.8*	-10.9	1.8	20.1	-2.7
COc1ccccc1-[n+]1c(C)cc(/C=C2\Sc3ccccc3N2C)cc1C	19.0	-12.8	-25.3	-34.6	39.8	-8.3
C[C@@H]1CN([C@H](C)CO)C(=O)Cc2cc(NC(=O)c3ccncc3)ccc2O[C@@H]1CN(C)S(=O)(=O)c1ccc(Cl)cc1	·	1.6	·	·	·	·
CCc1nc2c(OCc3ccc(C(=O)OC)cc3)cccn2c1N(C)C(=O)c1ccc(C)cc1	-4.6	38.5*	0.4	3.6	0.9	-2.5
Cc1ccn2c(=O)nc(SCC(=O)N3CCC(C)CC3)nc2c1	-5.9	52.2*	0.2	·	3.7	1.2
CCCOc1ccc(F)cc1-c1cc(C(=O)Nc2ccc(OC)cc2C)[nH]n1	-10.6	-2.8	58.0*	8.6	-4.3	62.2*
Cc1noc(C)c1NC(=O)Nc1ccc2c(c1)CC(=O)N([C@H](C)CO)C[C@H](C)[C@@H](CN(C)Cc1ccccc1)O2	·	-1.3	·	·	·	·
O=C(O)c1ccc(Cn2cc(/C=C\[N+](=O)[O-])c3ccccc32)o1	-15.0	37.7*	2.4	-6.2	4.7	4.4
CN(C)CC(=O)N[C@@H]1CC[C@@H](CC(=O)O)O[C@H]1CO	·	2.4	·	·	·	·
Cc1cc(=O)[nH]c(SCC(=O)Nc2ccc(C(=O)O)cc2)n1	-8.8	1.0	0.3	·	0.9	2.6
CC(=O)Nc1ccc(S(=O)(=O)Nc2cccc(-n3cnnn3)c2)cc1	-2.7	2.0	1.6	10.4	-1.8	2.3
CCCCCCC(=O)Nc1cc2c(C)cc(=O)oc2cc1C	·	·	1.7	·	-3.8	4.8
C[C@@H]1CN([C@H](C)CO)C(=O)c2cc(NC(=O)Nc3ccc(F)cc3)ccc2O[C@@H]1CN(C)S(=O)(=O)c1cn(C)cn1	·	-13.7	·	·	·	·
O=C(O)CN1C(=O)/C(=C\c2cc(Br)ccc2OCc2ccc(Cl)cc2)SC1=S	-4.1	77.2*	-1.7	-4.7	19.1	-2.2
CC(=O)c1c(C)n(-c2cccc(Cl)c2)c2ccc(O)cc12	-19.6	-0.2	65.8*	4.0	2.2	10.5
COCc1cc(C)nc(SCC(=O)Oc2ccc(Cl)cc2)c1C#N	47.4*	-0.3	-23.1	0.9	-8.6	-6.3
O=C(CN1CCOCC1)NCC[C@H]1CC[C@H](NC(=O)Nc2ccc(Cl)cc2)[C@@H](CO)O1	·	-0.5	·	·	·	·
SMILES	CaV13 FRET inh	CASP6 VEID inh	GC-A act	FN deposit inh	NSD2 inh	NPR2 activator
Cc1cccc(OCCCC(=O)Nc2ccc(S(=O)(=O)Nc3onc(C)c3C)cc2)c1	-5.1	·	-1.0	·	-1.1	1.5
O=C(C[C@@H]1CC[C@@H]2[C@H](COC[C@@H](O)CN2C(=O)c2ccccn2)O1)N1CCN(c2ccccc2)CC1	·	0.2	·	-1.7	·	·
CC(C)(C)NC(=O)CN(C(=O)CS(=O)CC(=O)Nc1ccc(F)cc1)c1cccc(F)c1 (stereo unspecified)	-15.7	-0.8	0.5	-2.4	-4.1	2.6
COc1ccc(NC(=O)c2cc(-c3cc(Cl)ccc3OC)n[nH]2)c(C)c1	-10.7	-0.5	74.7*	-3.5	0.3	87.8*
O=C(NCCCN1CCOCC1)c1ccc2nc(-c3ccc(F)cc3)c(-c3ccc(F)cc3)nc2c1	·	·	·	·	3.6	·
Cn1c(=O)c2c(nc(NC3CCCCC3)n2Cc2ccccc2)n(C)c1=O	-4.7	1.5	78.5*	0.4	·	53.7*
COc1ccc(NC(=O)N[C@H]2CC[C@@H](CCn3cc(C4(O)CCCC4)nn3)O[C@@H]2CO)cc1	·	1.0	·	2.2	·	·
CCc1ccccc1OCC(=O)OCC(=O)N1CC(=O)Nc2ccccc21	-6.3	59.5*	1.2	·	1.7	1.1
